Laboratory results from ChEMBL document CHEMBL2146445, “Discovery of BIIB042, a Potent, Selective, and Orally Bioavailable γ-Secretase Modulator” (ACS Med Chem Lett, 2011).
Calls of active or inactive are those of the source. The rule behind the calls is not given here.

How the values were obtained:
[1] = tested on: Brain; assay: Drug uptake in CF1 mouse brain at 10 mg/kg, po; type: ADME, organism-based; parameters: dose 10 mg/kg, route oral; conditions: in vivo, read-out: Drug uptake
In short: (§1)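 Wild-type CF-1 mice received a single oral dose as a solution in ethanol:propylene glycol:10% solutol (1:1:8). Animals were sacrificed 4 h after dosing. Brain and plasma were collected for drug concentration and Aβ levels. Aβ change was expressed relative to vehicle-treated controls.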

[2] = tested on: Plasma; assay: Plasma concentration in CF1 mouse at 10 mg/kg, po; type: ADME, organism-based; parameters: dose 10 mg/kg, route oral; conditions: in vivo
In short: (§2)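 Wild-type (CF-1) mice given compound orally as a solution in ethanol:propylene glycol:10% solutol (1:1:8). Animals sacrificed 4 h post-dose; brain and plasma collected for drug exposure and Aβ levels.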

[3] = Modulation of gamma-secretase in CHO cells overexpressing APP V717 mutant assessed as reduction in amyloid beta42 level after 17 hrs by ELISA; type: cell-based; conditions: Cricetulus griseus
In short: (§3)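 CHO cells overexpressing APP V717F; Aβ42, Aβ40 and Aβ38 quantified together in each well by multiplex Aβ ELISA. EC50 is the mean of at least two determinations.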

[4] = (§4) Modulation of gamma-secretase in CHO cells overexpressing APP V717 mutant assessed as increase in amyloid beta38 level after 17 hrs by ELISA; type: cell-based; conditions: Cricetulus griseus; in short: as §3
[5] = biological target: Voltage-gated inwardly rectifying potassium channel KCNH2 (Homo sapiens, UniProt Q12809); assay: Inhibition of human ERG by patch clamp assay
In short: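 hERG was tested in an automated FastPatch patch-clamp assay, giving an EC50 readout.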

[6] = Apparent permeability across human Caco2 cells; type: ADME, cell-based; conditions: Caco-2
[7] = biological target: Cytochrome P450 2C9 (Homo sapiens, UniProt P11712); assay: Inhibition of human CYP2C9; type: ADME
[8] = biological target: Cytochrome P450 2C19 (Homo sapiens, UniProt P33261); assay: Inhibition of human CYP2C19; type: ADME
[9] = biological target: Cytochrome P450 2D6 (Homo sapiens, UniProt P10635); assay: Inhibition of human CYP2D6; type: ADME
[10] = biological target: T1, Cytochrome P450 1A2 (Homo sapiens, UniProt P05177); assay: Inhibition of human CYP1A2; type: ADME
T1 sequence (P05177 whole entry): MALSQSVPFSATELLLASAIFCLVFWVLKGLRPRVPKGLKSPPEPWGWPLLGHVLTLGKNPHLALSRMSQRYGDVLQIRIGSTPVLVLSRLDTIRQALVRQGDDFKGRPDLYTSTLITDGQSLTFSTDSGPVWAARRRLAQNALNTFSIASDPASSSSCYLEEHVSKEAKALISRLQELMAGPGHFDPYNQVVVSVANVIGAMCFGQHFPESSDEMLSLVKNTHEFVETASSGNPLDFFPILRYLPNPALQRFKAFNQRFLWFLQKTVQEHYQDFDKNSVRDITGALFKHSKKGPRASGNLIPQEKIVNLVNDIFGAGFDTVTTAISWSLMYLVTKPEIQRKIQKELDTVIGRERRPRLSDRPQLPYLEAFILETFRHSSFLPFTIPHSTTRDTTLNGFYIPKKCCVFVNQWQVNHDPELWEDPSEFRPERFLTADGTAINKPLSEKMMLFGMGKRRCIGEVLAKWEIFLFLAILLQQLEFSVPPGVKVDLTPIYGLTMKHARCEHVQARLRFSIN

[11] = tested on: Plasma; assay: Fraction unbound in mouse plasma; type: ADME, cell-free
[12] = tested on: Plasma; assay: Fraction unbound in rat plasma; type: ADME, cell-free
[13] = tested on: Plasma; assay: Fraction unbound in dog plasma; type: ADME, cell-free, Canis lupus familiaris
[14] = tested on: Plasma; assay: Fraction unbound in monkey plasma; type: ADME, cell-free, Macaca mulatta; conditions: rhesus monkey
[15] = tested on: Plasma; assay: Fraction unbound in human plasma; type: ADME, cell-free
[16] = tested on: Salmonella typhimurium; assay: Mutagenicity in Salmonella typhimurium; type: toxicity, organism-based; conditions: salmonella enterica subsp. enterica serovar typhimurium
[17] = biological target: Prostaglandin G/H synthase 1 (Homo sapiens, UniProt P23219); assay: Inhibition of COX1
[18] = biological target: T2, Prostaglandin G/H synthase 2 (Homo sapiens, UniProt P35354); assay: Inhibition of COX2
T2 sequence (P35354 whole entry): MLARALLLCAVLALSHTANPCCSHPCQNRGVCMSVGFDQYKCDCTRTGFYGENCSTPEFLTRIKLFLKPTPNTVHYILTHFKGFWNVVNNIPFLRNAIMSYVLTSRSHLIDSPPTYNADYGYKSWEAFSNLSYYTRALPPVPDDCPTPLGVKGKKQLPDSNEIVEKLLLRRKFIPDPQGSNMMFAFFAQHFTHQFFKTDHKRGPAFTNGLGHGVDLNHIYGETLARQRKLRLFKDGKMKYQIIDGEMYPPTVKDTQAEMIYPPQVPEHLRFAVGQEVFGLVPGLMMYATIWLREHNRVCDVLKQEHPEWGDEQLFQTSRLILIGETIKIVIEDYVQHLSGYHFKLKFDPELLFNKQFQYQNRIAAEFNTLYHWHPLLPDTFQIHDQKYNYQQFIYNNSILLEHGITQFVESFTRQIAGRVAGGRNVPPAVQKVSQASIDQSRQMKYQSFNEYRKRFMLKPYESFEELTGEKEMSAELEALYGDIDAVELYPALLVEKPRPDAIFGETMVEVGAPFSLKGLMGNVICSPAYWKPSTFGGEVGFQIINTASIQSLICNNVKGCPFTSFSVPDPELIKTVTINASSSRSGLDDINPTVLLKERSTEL

[19] = biological target: Gamma-secretase; assay: Modulation of gamma-secretase in human H4 cells expressing wild type APP assessed as reduction in amyloid beta42 level; type: cell-based
[20] = tested on: Mus musculus; assay: Antialzheimer activity in CF1 mouse assessed as reduction in amyloid beta 42 level in brain at 10 mg/kg, po; type: functional; parameters: scale not given: the % may be the effect or the level left; in short: as §1
[21] = tested on: Rattus norvegicus; assay: Antialzheimer activity in Fischer rat assessed as reduction in amyloid beta 42 level in brain at 10 mg/kg, po; type: functional; parameters: scale not given: the % may be the effect or the level left
[22] = tested on: Cynomolgus monkey; assay: Antialzheimer activity in cynomolgus monkey assessed as reduction in amyloid beta 42 level in plasma at 10 mg/kg, po at 5 hrs; type: functional, Macaca fascicularis; parameters: scale not given: the % may be the effect or the level left
[23] = tested on: Rattus norvegicus; assay: Antialzheimer activity in Fischer rat assessed as effect on amyloid beta 40 level in brain at 10 mg/kg, po after 4 hrs; type: functional, organism-based; parameters: dose 10 mg/kg
[24] = tested on: Cynomolgus monkey; assay: Antialzheimer activity in cynomolgus monkey assessed as effect on amyloid beta 40 level in plasma at 10 mg/kg, po at 5 hrs; type: functional, organism-based; parameters: dose 10 mg/kg; conditions: Macaca fascicularis
[25] = tested on: CHO; assay: Modulation of gamma-secretase in CHO cells overexpressing APP V717 mutant assessed as effect on amyloid beta40 level after 17 hrs by ELISA; type: cell-based; conditions: Cricetulus griseus; in short: as §3
[26] = biological target: Neurogenic locus notch homolog protein 1 (Homo sapiens) (UniProt P46531); assay: Inhibition of NICD-mediated HES1 protein expression in human H4 cells at 10 uM after 24 hrs by Western blot analysis; type: cell-based
[27] = tested on: Mus musculus; assay: Antialzheimer activity in CF1 mouse assessed as increase in amyloid beta 38 level in brain at 10 mg/kg, po; type: functional, organism-based; parameters: dose 10 mg/kg; in short: as §1
[28] = tested on: Rattus norvegicus; assay: Antialzheimer activity in Fischer rat assessed as increase in amyloid beta 38 level in brain at 10 mg/kg, po after 4 hrs; type: functional, organism-based; parameters: dose 10 mg/kg
[29] = tested on: Cynomolgus monkey; assay: Antialzheimer activity in cynomolgus monkey assessed as increase in amyloid beta 38 level in plasma at 10 mg/kg, po at 5 hrs; type: functional, organism-based; parameters: dose 10 mg/kg; conditions: Macaca fascicularis
[30] = tested on: Mus musculus; assay: Antialzheimer activity in CF1 mouse assessed as effect on amyloid beta 40 level in brain at 10 mg/kg, po; type: functional, organism-based; parameters: dose 10 mg/kg; in short: as §1
[31] = tested on: CHO; assay: as §4; type: cell-based; conditions: Cricetulus griseus; in short: as §3
[32] = tested on: Mus musculus; assay: Antialzheimer activity in CF1 mouse assessed as reduction in amyloid beta42 level in brain at 30 mg/kg, po after 4 hrs by ELISA; type: functional; parameters: scale not given: the % may be the effect or the level left; in short: as §1
[33] = tested on: Rattus norvegicus; assay: Antialzheimer activity in F344 rat assessed as reduction in amyloid beta42 level in brain at 30 mg/kg, po after 4 hrs by ELISA; type: functional, organism-based; parameters: dose 30 mg/kg
[34] = Drug uptake in CF1 mouse brain at 30 mg/kg, po after 4 hrs; type: ADME, organism-based; parameters: dose 30 mg/kg, route oral; conditions: read-out: Drug uptake; in short: as §1
[35] = Plasma concentration in CF1 mouse at 30 mg/kg, po after 4 hrs; type: ADME, organism-based; parameters: dose 30 mg/kg, route oral; in short: as §2

Cytochrome P450 2C9, sequence (P11712 whole entry): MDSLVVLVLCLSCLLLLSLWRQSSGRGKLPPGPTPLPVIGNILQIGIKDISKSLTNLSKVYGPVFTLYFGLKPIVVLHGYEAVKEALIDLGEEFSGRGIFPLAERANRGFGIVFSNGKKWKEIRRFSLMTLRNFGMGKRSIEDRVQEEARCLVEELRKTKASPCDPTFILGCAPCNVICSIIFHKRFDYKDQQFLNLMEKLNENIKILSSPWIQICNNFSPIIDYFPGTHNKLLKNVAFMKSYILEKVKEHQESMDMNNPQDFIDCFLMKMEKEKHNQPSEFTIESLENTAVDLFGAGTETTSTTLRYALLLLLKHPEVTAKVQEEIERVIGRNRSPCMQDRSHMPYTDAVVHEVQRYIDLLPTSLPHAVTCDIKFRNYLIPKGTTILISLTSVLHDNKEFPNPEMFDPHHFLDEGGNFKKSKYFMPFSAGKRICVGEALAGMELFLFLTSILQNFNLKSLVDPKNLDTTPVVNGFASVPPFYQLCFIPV
Voltage-gated inwardly rectifying potassium channel KCNH2, sequence (Q12809 whole entry): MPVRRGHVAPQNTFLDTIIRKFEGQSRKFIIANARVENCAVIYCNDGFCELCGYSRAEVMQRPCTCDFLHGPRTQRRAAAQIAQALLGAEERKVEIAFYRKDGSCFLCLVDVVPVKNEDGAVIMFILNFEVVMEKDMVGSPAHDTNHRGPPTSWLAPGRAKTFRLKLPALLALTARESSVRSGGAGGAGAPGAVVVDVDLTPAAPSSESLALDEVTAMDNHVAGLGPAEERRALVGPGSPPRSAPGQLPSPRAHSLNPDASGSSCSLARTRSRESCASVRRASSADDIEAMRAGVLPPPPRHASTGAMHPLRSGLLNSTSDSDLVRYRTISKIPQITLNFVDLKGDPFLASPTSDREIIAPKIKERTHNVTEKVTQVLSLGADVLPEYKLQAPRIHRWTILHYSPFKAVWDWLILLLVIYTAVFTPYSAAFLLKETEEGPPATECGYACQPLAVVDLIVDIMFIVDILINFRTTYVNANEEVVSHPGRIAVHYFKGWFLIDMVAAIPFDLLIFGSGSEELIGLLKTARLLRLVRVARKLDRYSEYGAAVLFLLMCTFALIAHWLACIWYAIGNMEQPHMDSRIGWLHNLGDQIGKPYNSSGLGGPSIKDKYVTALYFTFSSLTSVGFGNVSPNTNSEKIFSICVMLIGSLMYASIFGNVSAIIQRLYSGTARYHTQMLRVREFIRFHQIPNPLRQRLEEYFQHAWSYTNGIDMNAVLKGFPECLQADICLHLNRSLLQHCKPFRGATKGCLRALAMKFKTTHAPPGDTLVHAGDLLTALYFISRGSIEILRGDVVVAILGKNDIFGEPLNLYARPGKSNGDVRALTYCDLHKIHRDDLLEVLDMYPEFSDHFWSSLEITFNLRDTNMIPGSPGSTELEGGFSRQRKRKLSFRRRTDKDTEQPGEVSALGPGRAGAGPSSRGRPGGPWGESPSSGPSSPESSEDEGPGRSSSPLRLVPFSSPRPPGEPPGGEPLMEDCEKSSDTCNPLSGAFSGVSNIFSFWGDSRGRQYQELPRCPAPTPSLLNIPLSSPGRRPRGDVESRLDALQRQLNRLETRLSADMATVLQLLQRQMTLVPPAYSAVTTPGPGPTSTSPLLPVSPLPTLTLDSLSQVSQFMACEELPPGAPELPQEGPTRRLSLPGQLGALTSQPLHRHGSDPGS
Neurogenic locus notch homolog protein 1 (Homo sapiens), sequence (P46531 whole entry): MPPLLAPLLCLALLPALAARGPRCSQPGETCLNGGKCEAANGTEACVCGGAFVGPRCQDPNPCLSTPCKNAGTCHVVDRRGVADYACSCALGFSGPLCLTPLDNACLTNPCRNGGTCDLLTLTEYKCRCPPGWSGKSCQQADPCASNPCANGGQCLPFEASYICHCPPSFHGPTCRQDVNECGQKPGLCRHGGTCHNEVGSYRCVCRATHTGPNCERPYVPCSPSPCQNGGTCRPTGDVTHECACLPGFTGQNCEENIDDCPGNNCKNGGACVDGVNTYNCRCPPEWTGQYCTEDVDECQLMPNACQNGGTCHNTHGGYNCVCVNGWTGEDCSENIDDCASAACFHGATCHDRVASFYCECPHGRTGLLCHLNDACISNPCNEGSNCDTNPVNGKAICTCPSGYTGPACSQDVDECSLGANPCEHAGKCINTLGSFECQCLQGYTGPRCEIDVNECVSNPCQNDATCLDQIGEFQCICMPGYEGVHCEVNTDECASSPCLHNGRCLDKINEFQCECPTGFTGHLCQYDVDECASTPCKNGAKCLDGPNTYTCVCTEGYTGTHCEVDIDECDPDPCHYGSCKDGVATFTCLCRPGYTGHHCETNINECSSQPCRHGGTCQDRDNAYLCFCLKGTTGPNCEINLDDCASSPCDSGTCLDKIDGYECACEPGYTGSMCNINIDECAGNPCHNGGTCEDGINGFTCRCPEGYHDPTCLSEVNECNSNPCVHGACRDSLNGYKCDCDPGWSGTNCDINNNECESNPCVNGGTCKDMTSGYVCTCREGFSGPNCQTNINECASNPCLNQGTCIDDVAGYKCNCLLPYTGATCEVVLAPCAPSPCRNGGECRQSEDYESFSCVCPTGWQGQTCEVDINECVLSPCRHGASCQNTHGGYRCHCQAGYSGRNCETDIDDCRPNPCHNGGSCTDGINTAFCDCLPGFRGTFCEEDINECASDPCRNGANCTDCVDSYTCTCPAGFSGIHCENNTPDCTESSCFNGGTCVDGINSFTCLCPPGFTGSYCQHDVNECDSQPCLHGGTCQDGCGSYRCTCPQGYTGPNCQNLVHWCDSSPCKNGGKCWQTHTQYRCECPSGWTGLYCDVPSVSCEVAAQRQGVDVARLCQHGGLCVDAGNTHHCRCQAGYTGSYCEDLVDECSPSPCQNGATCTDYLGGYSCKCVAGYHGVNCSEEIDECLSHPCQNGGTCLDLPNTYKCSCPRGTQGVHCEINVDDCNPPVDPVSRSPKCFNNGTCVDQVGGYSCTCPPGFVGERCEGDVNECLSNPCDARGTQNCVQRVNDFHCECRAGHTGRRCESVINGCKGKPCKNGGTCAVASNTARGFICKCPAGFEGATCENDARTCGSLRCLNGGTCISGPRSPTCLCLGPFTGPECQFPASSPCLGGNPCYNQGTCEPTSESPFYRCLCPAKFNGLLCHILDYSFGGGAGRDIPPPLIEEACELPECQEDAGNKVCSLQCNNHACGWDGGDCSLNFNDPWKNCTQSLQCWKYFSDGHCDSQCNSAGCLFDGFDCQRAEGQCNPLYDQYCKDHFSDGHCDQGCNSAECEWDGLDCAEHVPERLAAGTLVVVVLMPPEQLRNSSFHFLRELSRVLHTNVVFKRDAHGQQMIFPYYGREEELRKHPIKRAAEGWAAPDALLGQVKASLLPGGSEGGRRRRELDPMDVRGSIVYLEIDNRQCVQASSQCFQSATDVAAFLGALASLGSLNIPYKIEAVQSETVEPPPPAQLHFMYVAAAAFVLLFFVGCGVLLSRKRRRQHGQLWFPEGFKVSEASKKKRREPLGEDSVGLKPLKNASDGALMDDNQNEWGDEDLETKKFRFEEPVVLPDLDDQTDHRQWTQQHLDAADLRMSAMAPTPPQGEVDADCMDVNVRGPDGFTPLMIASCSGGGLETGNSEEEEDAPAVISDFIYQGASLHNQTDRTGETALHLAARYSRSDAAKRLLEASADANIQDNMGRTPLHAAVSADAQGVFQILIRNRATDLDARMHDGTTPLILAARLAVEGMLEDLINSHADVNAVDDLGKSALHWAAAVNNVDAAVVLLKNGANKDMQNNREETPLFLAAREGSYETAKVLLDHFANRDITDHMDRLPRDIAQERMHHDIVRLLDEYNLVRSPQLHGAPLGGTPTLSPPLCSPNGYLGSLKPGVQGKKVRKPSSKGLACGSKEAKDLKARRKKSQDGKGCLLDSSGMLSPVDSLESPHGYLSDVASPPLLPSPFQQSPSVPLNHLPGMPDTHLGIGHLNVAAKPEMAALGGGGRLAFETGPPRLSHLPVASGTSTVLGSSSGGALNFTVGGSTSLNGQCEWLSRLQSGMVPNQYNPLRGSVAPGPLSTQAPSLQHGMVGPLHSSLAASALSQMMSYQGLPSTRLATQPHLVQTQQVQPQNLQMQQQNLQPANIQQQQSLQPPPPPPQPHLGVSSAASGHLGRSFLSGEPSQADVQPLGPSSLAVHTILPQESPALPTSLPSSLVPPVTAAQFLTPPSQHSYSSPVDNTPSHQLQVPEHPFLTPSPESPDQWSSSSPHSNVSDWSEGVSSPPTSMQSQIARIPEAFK
Cytochrome P450 2C19, sequence (P33261 whole entry): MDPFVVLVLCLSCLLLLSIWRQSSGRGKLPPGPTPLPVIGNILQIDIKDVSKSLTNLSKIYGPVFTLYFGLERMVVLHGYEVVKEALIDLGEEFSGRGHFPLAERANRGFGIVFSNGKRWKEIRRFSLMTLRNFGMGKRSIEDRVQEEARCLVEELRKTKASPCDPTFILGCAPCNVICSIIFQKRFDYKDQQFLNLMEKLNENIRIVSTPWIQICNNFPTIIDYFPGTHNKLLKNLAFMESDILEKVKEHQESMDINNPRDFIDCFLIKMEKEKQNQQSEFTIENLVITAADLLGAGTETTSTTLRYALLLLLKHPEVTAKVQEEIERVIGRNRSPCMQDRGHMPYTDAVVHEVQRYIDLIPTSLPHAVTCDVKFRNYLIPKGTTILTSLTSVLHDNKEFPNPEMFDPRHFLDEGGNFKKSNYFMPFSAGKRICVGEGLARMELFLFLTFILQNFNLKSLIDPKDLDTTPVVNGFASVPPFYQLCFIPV

CC1CCN([C@H](c2ccc(F)cc2)c2ccc([C@@H](C)C(=O)O)cc2-c2ccc(C(F)(F)F)cc2)CC1 [listing 1 of 2 here]
concentration [1]: 4.6 µM
concentration [2]: 10 µM
EC50 [3]: 170 nM
EC50 [4]: 150 nM
EC50 [5]: 15 µM
Papp [6]: 43.8 ×10⁻⁶ cm/s
IC50 [7]: > 35 µM
IC50 [8]: > 35 µM
IC50 [9]: > 35 µM
IC50 [10]: > 35 µM
Fu [11]: < 0.1%
Fu [12]: < 0.1%
Fu [13]: < 0.1%
Fu [14]: < 0.1%
Fu [15]: < 0.1%
Activity [16]: Non-toxic
IC50 [17]: 35 µM
IC50 [18]: 27 µM
EC50 [19]: 70 nM
Activity [20]: 40%
Activity [21]: 30%
Activity [22]: 30%

CC1CCN([C@H](c2ccc(F)cc2)c2ccc([C@@H](C)C(=O)O)cc2-c2ccc(C(F)(F)F)cc2)CC1 [listing 2 of 2 here]
Activity [23]: inactive
Activity [24]: inactive
Activity [25]: inactive
inhibition [26]: inactive
Activity [27]: Active
Activity [28]: Active
Activity [29]: Active
Activity [30]: inactive

CC1CCN(C(c2ccc(F)cc2)c2ccc(C(C)(C)C(=O)O)cc2-c2ccc(C(F)(F)F)cc2)CC1 (configuration not stated)
EC50 [3]: 450 nM
Activity [31]: Active
Activity [25]: inactive
Activity [32]: 30%
Activity [33]: inactive
concentration at 4 h [34]: 16.1 µM
concentration at 4 h [35]: 22.8 µM
